An excerpt weighted towards active compounds, which were near 3.9% of everything screened.
core dimer inh: inhibitors of HCV core protein dimerization, primary screen, biochemical, TR-FRET, high-throughput; TR-FRET GST/Flag-core106 dimerization, 1536-well; inhibition, % at 5 µM; 300,000 tested, 0.33% active;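 active means inhibition above the mean of all tested compounds plus 3 SD, set per screening campaign, cut at about 45% in these data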
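System: GST-tagged and Flag-tagged HCV core protein residues 1-106 / Input: core106 proteins, GST 13.5 nM and Flag 17 nM / Buffer or medium: KF-containing HEPES buffer, pH 7.45, DTT, CHAPS, BSA / Probe or stimulus: Eu-anti-GST and XL665-anti-Flag labelled anti-tag antibodies / Schedule: 4 h, 22.5 °C incubation / Technique: TR-FRET 671 and 617 nm emission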
HSP90 inh: HSP90 inhibitors, primary screen, cell lysate, luminescence. Rabbit reticulocyte lysate, luciferase refolding luminescence, 3 h. inhibition, % at 5.6 µM. 290,000 tested, 0.91% active. AID 1789, 2009;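 active means inhibition above the screen-wide mean plus 3 SD, computed separately per campaign, cut at about 16% in these data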;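 further: 0% = DMSO wells and 100% = 60 µM geldanamycin wells; inhibitors lower the luminescence because luciferase stays unfolded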
HSF1 inhib: HSF1 inhibitors in luciferase reporter cells, primary screen, cell-based, NIH3T3, luminescence; NIH3T3-HGL HSE-luciferase, MG132-induced, luminescence 8 h; stronger effect = lower value; activity change, negative = inhibition, % at 7.5 µM (by protocol); 300,000 tested, 0.77% active; AID 2098, 2009;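 active means more than half of replicate wells show activity change below -50%, luminescence cut by over half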;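 further: luciferase reports HSF-1 transcriptional activity via heat shock element; 0% = median of DMSO wells and -100% = zero luminescence signal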
NS3 helicase inh: inhibitors of HCV NS3 helicase, primary screen, biochemical, Cy5 molecular beacon fluorescence | 290,000 tested, 0.56% active | NS3 helicase DNA unwinding | Hepatitis C virus NS3 helicase | inhibition, % at 10.9 µM;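 active means inhibition above the mean of all tested compounds plus 3 SD, set per campaign, cut at about 35% in these data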;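 further: 0% = DMSO wells and 100% = thioflavine S control wells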
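System: NS3 helicase fragment of HCV / Schedule: 1 h at 25 °C / Control set: DMSO alone as 0% and 110 µM thioflavine S as 100% / Reagent: Cy5/quencher beacon DNA duplex and ATP to start / Technique: Cy5 fluorescence / Replication: singlicate / Evaluation: % inhibition of end-to-start signal ratio versus controls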
HSF1 activator: HSF-1 activators, primary screen, NIH3T3-HGL cells, MG132 stress, luminescence, single point; NIH3T3-HGL HSF-1 luciferase reporter, 8 h; 100% = twice DMSO control signal; activation, % at 9 µM; 300,000 tested, 1.7% active; AID 504408, 2011;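 active means mean replicate activation of at least 50% with a set share of replicates each reaching 50%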;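 further: 0% = median of the neutral control wells and 100% = twice that signal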
FID counter: compounds displacing fluorescent DNA intercalator, primary screen, artefact control for HCV NS3 helicase inhibitor project, biochemical, FID fluorescence; DNA fluorescent intercalator displacement; inhibition, % at 7.9 µM; 290,000 tested, 0.17% active; in the data active means inhibition above about 37%;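 further: 0% = vehicle and 100% = reference compound; higher means more ethidium bromide displaced from hairpin DNA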
An asterisk follows results filed as active; x = no result given.

SMILES	core dimer inh	HSP90 inh	HSF1 inhib	NS3 helicase inh	HSF1 activator	FID counter
N=c1c2c(-c3ccccc3)c(-c3ccccc3)n(Cc3ccccc3)c2ncn1CCO	-5.0	2.2	11.5	-56.9	19.7	37.1*
Cc1ccc(OCc2nnc(SCC(=O)Nc3ccc(N4CCOCC4)cc3)o2)cc1	3.4	-7.0	-2.7	26.0	6.1	-19.2
Nc1cccc(CCc2ccncc2)c1	10.3	-1.3	1.8	-2.4	-5.7	-2.2
CC1CCN(C(=O)COC(=O)C2CCN(S(=O)(=O)c3ccc(Cl)c(C(F)(F)F)c3)CC2)CC1	3.4	x	4.2	x	8.2	x
CCCCOc1ccc(C(=O)O)cc1	-5.6	1.4	-6.3	-1.3	-12.3	-1.6
Cc1cnc(NC(=O)CSc2nnc(COc3ccccc3)o2)s1	-4.8	-0.6	9.6	3.2	-0.5	-14.0
COc1ccc(C(=O)C2CCCN(S(=O)(=O)C(C)C)C2)c(C)c1 (centres undefined)	2.2	-1.2	15.1	-9.9	62.2*	-7.8
COc1cccc(-n2nc(C#N)c(Cl)cc2=O)c1	x	-2.4	155.3	-5.4	224.6*	2.2
CC(=O)N1CCC(N(C(=O)Nc2ccc(F)cc2)C2CCCC2)CC1	2.3	-0.8	11.6	4.3	21.0	1.4
O=C(/C=C/c1ccccc1)c1cc(Br)ccc(=O)c1O	7.8	0.1	71.7	20.3	90.9*	-20.2
CC(=O)C1=C(C)NC(=O)CC1c1ccc(Br)cc1 (centres undefined)	-5.0	-2.1	16.4	-3.5	41.8	-1.2
N#C/C(=C\c1cccnc1)C(=O)Nc1ccc(S(N)(=O)=O)cc1	x	-0.9	-35.4	5.4	-50.7	-2.0
O=C1c2ccccc2C(=O)N1CCCn1ccnc1	-1.3	5.0	12.1	10.5	4.8	0.5
CCN(CC)CCNC(=O)c1ccc2c(c1NCCO)C(=O)c1ccccc1C2=O	-24.1	8.9	15.6	-10.2	27.9	41.7*
COCCn1cc(C(=S)N2CCOCC2)c2ccccc21	1.4	3.2	3.2	5.5	2.9	-5.8
CCOc1cc(/C=C2/C(=O)ON=C2C)ccc1OCc1ccc(F)cc1	1.5	-1.1	22.2	6.5	62.6*	-4.5
CC(C)CN1CCN=C1Nc1ccccc1	21.5	-1.9	-7.2	18.4	-5.5	-4.6
COc1cc(OC)cc(C(=O)Nc2ccccc2S(=O)(=O)N2CCCC2OC(C)=O)c1 (centres undefined)	2.6	-1.1	3.5	-3.2	-1.8	-30.3
COC(=O)[C@H](CCSC)NC(=O)c1cccnc1SC	-3.2	-1.4	-4.9	-0.4	-1.0	-0.3
Cc1ccc(C)c(Sc2ccc(NC(=O)CCl)cc2)c1	8.0	4.0	31.7	-25.6	74.6*	-4.2
Cc1nc(Nc2nc(CSc3ccc(Cl)cc3)cc(=O)[nH]2)nc2ccccc12	24.4	-3.7	17.4	4.3	60.6*	-3.6
CC(C)(C)c1ccc(NC(=O)Nc2ccc(F)cc2)cc1	2.0	-1.1	30.2	7.8	57.1*	1.2
CCOc1cc(/C=N/OC(C)=O)ccc1OCc1ccccc1	0.2	-4.3	1.3	-19.6	-1.8	-24.4
COCCn1c(Cc2ccccc2)nnc1SCC(=O)N(C)C	-8.8	0.1	4.0	-4.4	20.4	3.6
Cc1ccc(S(=O)(=O)N(C)C)cc1NC(=S)N(C)C1CCN(C)CC1	5.0	2.4	5.8	14.0	54.6*	4.1
SMILES	core dimer inh	HSP90 inh	HSF1 inhib	NS3 helicase inh	HSF1 activator	FID counter
C=C(C)CSc1nc2ncccc2[nH]1	-1.1	-1.2	-4.4	1.1	-3.1	0.7
O=C(OCn1ncc(Cl)c(Cl)c1=O)c1ccc(F)cc1	3.0	-3.6	-93.6*	0.1	-94.5	2.2
CC1CC(C)CN(CC(=O)NCCc2ccc(S(N)(=O)=O)cc2)C1 (centres undefined)	-0.2	2.1	-7.1	0.0	-16.5	7.0
CC(Oc1ccc2c3c(c(=O)oc2c1)CCCC3)C(=O)NCc1ccncc1 (centres undefined)	-4.3	2.0	2.6	-2.0	2.5	-19.3
CCOc1cc(/C=C2/C(=O)ON=C2C)ccc1OCc1ccccc1	9.4	0.9	3.2	5.0	-4.6	-10.5
O=C(Cn1ncc(Cl)c(Cl)c1=O)c1ccc(Cl)cc1	-14.5	1.0	29.5	-4.4	56.1*	1.9
CCc1noc(C)c1C(=O)Nc1nnc(C2CCCCC2)s1	-2.0	-4.4	-2.5	-1.8	-7.6	-24.5
O=C(NCc1ccco1)c1c2c(nc3ccccc13)CCC2	91.3*	0.2	-5.2	13.0	-9.8	-3.9
CCN1C(=O)N[C@H](c2ccccc2)C(C(C)=O)=C1C	6.0	x	-2.3	x	-2.4	x
Cc1ccc(C(=O)Cn2nnc3ccccc32)cc1	2.4	2.6	26.0	2.8	66.7*	-4.7
COc1cc(C(=O)Oc2ccccc2/C=N/NC(=O)c2ccc(C)cc2)cc(OC)c1OC	13.2	-2.0	32.2	-8.0	65.8*	-16.2
COc1cc(/C=C2/SC(=S)N(Cc3ccccc3)C2=O)ccc1OS(C)(=O)=O	-38.6	8.5	6.1	-12.1	4.8	-4.3
CC1CCCC(NC(=O)CCn2c(=S)oc3ccccc32)C1C (centres undefined)	0.2	2.0	-2.3	-12.5	5.5	-6.0
COc1ccc(/C=C2\Oc3cc(OC(=O)N4CCOCC4)ccc3C2=O)cc1	-7.1	-1.3	5.7	1.1	2.5	-2.1
COc1ccc(N2C(=O)c3ccccc3NC2c2ccc(OC)c(Cn3cc([N+](=O)[O-])cn3)c2)cc1 (centres undefined)	7.2	1.5	-68.3*	-13.7	-75.4	-17.3
CN=c1scc(-c2cccs2)n1/N=C/c1ccccc1O	-1.6	77.9*	-89.9*	7.7	-91.4	-5.2
Cc1ccsc1/C=C/C1=NCCCN1C	4.6	1.7	-61.4*	0.7	-68.6	2.3
COc1cc(/C=C(\C#N)c2nc3ccc(C)cc3[nH]2)c([N+](=O)[O-])cc1OC	-11.2	2.7	21.0	2.9	64.0*	-12.9
O=C(C#Cc1cccc([N+](=O)[O-])c1)c1ccccc1	16.0	-2.4	61.5	-9.4	96.7*	0.8
Cc1ccc(/C=N/N2C(=O)c3ccccc3NC2c2ccc(C)cc2)cc1 (centres undefined)	-4.8	-2.5	28.8	-4.3	55.1*	-2.1

Screening results deposited in PubChem by several laboratories.
